An excerpt weighted towards active compounds, which were near 3.4% of everything screened.
CHT allo act: allosteric activators of human choline transporter CHT. B-score at 10 µM. Q9GZV3. CHT-expressing cells, membrane potential dye, choline EC20; hits give high values; LV-AA mutant CHT in HEK293 cells. 310,000 compounds, 0.49% hits;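 active = initial fluorescence not abnormally high and integrated response B-score, plate-corrected, over 3 SD above library mean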
ANO1 activ: activates or potentiates the mouse TMEM16A chloride channel; Q8BHY3; HEK293 TMEM16A/YFP-H148Q/I152L, iodide quench fluorescence; hits give low values; B-score at 10 µM; 340,000 compounds, 0.3% hits; AID 623877;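 active = fluorescence-ratio B-score plate-corrected deviation score at least 3 library SD below zero, with starting fluorescence score within 5 deviations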;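 note: channel opened by trigger with iodide after compound preincubation; score built on the fluorescence ratio of max minus min over baseline; more negative score means more quench and so TMEM16A activation or potentiation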
Target sequence (Q8BHY3 whole entry, looked up): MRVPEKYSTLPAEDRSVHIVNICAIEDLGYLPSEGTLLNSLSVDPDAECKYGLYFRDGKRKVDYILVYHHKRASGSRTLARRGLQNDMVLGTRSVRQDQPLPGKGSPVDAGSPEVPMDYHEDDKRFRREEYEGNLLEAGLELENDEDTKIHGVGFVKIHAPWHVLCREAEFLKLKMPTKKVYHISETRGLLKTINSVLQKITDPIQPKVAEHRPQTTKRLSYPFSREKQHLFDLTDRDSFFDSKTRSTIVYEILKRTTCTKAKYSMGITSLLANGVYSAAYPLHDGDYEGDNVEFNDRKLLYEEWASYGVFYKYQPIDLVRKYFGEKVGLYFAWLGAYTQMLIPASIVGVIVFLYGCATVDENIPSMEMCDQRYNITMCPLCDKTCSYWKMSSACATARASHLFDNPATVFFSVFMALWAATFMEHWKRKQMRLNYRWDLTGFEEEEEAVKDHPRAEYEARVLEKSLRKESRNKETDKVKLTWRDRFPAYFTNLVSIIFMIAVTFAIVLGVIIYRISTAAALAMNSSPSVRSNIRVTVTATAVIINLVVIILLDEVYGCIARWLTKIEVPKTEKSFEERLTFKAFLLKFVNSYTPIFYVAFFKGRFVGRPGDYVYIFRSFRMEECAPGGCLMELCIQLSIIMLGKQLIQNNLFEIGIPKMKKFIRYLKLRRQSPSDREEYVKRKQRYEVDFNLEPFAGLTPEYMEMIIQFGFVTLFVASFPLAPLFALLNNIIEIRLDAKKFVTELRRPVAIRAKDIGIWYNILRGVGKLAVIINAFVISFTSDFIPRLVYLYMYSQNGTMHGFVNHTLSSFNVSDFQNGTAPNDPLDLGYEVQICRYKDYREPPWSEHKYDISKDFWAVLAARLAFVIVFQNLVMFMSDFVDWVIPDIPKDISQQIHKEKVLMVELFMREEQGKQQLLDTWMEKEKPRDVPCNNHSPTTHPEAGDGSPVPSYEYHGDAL
CHT block: inhibits the human high affinity choline transporter; Q9GZV3; CHT-expressing cells, membrane potential dye, choline response; hits give low values; B-score at 10 µM; 310,000 compounds, 0.86% hits; AID 488975;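 active = B-score over 3 SD under the library average, and starting fluorescence ratio not unusually high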;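 note: choline stimulus applied at its EC90 after an EC20 pre-addition; B-score computed on integrated fluorescence ratio after choline addition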
VIM-2 inh: inhibitors of Pseudomonas aeruginosa VIM-2 metallo-beta-lactamase; 290,000 compounds, 0.89% hits; inhibition, % at 5.6 µM; purified VIM-2, nitrocefin hydrolysis, epi-absorbance fluorescence;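 active = inhibition above the mean of all tested compounds plus 3 SD, cutoff set per screening run, cut at about 7.5% in these data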;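 note: red hydrolysis product quenches plate fluorescence so inhibitors raise well fluorescence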
TMEM16A inh: blocks the mouse calcium-activated chloride channel TMEM16A | HEK293 TMEM16A/YFP iodide influx fluorescence, ionomycin | normalized B-score (activity score, 25-100; higher = stronger inhibition) at 10 µM | 310,000 compounds, 1.2% hits | AID 588511;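 active = ratio plate-corrected score three or more library SD toward inhibition, starting fluorescence score within five deviations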;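 note: score derived from kinetic fluorescence span divided by baseline fluorescence per well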
IMP-1 inh: inhibitors of Pseudomonas aeruginosa IMP-1 metallo-beta-lactamase | 290,000 compounds, 0.45% hits | AID 1556 | inhibition, % at 5.6 µM | purified IMP-1, nitrocefin hydrolysis, epi-absorbance fluorescence;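 active = inhibition above the mean plus 3 SD of all compounds in the same screening run, cut at about 4.5% in these data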
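assay system = purified recombinant IMP-1 metallo-beta-lactamase enzyme | schedule = 15 min preincubation plus 25 min reaction at 25 °C | signal = Epi-absorbance fluorescence, 480 nm excitation, 530 nm emission | read-out basis = percent inhibition from optical density relative to buffer-blank wells | controls = IMP-1 with DMSO as 0%, enzyme-free DMSO as 100%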
Numbers stand for hits; – = inactive; · = not tested or not shown.

SMILES	CHT allo act	ANO1 activ	CHT block	VIM-2 inh	TMEM16A inh	IMP-1 inh
Cc1cc(C)c2ccc(C(=O)O)nc2c1O	–	–	–	9.7	–	–
CCOc1ccccc1CN1CCNC(=O)C1CC(=O)N(C)C1CCOCC1 (stereo unspecified)	–	–	–	–	–	–
O=C(O)C1=C[C@H](c2csc3ccccc23)C[C@H](OCCCCO)O1	–	–	–	9.5	–	–
Cc1nn(-c2ccccc2)c(C)c1NC(=O)COc1ccc(Br)cc1Cl	–	–	–	–	25	–
OC(CNc1nc(-c2cccnc2)nc2ccccc12)c1ccccc1 (stereo unspecified)	–	–	–	–	–	–
CC(C)(C)CC(C)(C)c1ccc(OCCOCC[N+](C)(C)Cc2ccccc2)cc1	–	–	–	·	25	·
Cc1cc(=O)oc2c3c(cc(OCC(=O)N[C@@H](C)C(=O)O)c12)OC(C)(C)CC3	–	–	–	8.5	–	–
Cc1nn(-c2cc(C(F)(F)F)ccc2Cl)c2nc(C(Cl)(Cl)Cl)[nH]c(=O)c12	–	–	–	–	100	–
Cc1cccc(C(=O)OCC(=O)N(CC(C)C)c2c(N)n(Cc3ccccc3)c(=O)[nH]c2=O)c1O	–	–	–	·	–	·
N#Cc1ccc(OC(=O)C2CCN(C3=NS(=O)(=O)c4ccccc43)CC2)cc1	·	–	·	·	·	·
Cc1cc(C(=O)O)ccc1-c1ccc(/C=C2\SC(=O)N(CC(=O)Nc3ccc4c(c3)OCO4)C2=O)o1	–	–	–	–	–	8.0
CCOC(CNC(=O)c1cc2c(=O)n(CC)c3ccccc3c2s1)OCC	–	–	–	–	–	–
CC1CC(C)CN(CC(O)COCc2ccccc2F)C1 (stereo unspecified)	–	–	–	–	–	–
CCCN1C(=O)/C(=C/c2ccncc2)SC1=S	–	–	–	–	–	–
COc1ccc(/C=N/NC(=O)c2c(Br)cnn2C)c2ccccc12	–	–	–	–	–	–
CN(C)C1=NCCN1CCCCc1ccccc1	–	–	–	·	–	·
CCc1ccccc1NC(=O)Cn1c(=O)n(-c2ccc(CC(=O)NCC3CCCO3)cc2)c(=O)c2ccccc21 (stereo unspecified)	–	–	–	–	–	–
CCCCN(CC(=O)NCCOC)C(=O)Cn1nnc2ccccc21	–	–	–	–	–	–
CC(=O)Oc1ccc(Cn2cnc3cc4ccccc4cc32)cc1	–	–	–	–	–	5.5
O=c1cc(-c2ccccc2Cl)oc2c(NS(=O)(=O)c3cc(Cl)cc(Cl)c3O)ccc(O)c12	–	–	-9.8	–	100	–
COc1ccc(NC(=O)CSCC(=O)NCc2ccco2)cc1	–	–	–	·	–	·
O=C(CN1CCN(Cc2ccc3c(c2)OCO3)CC1)NCC(F)(F)F	–	–	–	–	–	–
S=C(NCCSCc1ccc(Cl)c(Cl)c1)Nc1ccccc1	–	–	–	–	100	–
CCS(=O)(=O)N1CCN(Cc2ccc([N+](=O)[O-])cc2)CC1	–	–	–	–	–	–
COc1ccc(OC)c2c1sc(=NC(=O)c1cccc(N3C(=O)CCC3=O)c1)n2C	–	–	–	–	–	–
SMILES	CHT allo act	ANO1 activ	CHT block	VIM-2 inh	TMEM16A inh	IMP-1 inh
O=C(NCc1ccccc1CN1CCCC1)c1cc2cc(Cl)ccc2o1	·	–	·	·	·	·
COc1cccc2c1NC(C(=O)O)C1CC=CC21 (stereo unspecified)	–	–	–	9.5	–	–
COc1ccc(CN2C(=O)c3cccnc3C2=O)cc1S(=O)(=O)N1CCOc2ccc(C)cc21	–	–	–	–	–	–
COc1ccc(-c2csc(NC(=O)c3ccc(S(C)(=O)=O)cc3)n2)cc1	–	–	–	–	–	5.6
COc1ccccc1/C=C/C(=O)c1cc(Br)ccc1OC(=O)c1ccco1	–	–	–	–	–	–
O=C(Nc1ccccc1)c1nnsc1S(=O)c1ccc(Cl)cc1 (stereo unspecified)	–	-9.3	–	–	–	–
C=CCC[C@@H](Cc1ccc(F)cc1)C(=O)OC[C@@H](Cc1ccccc1)NC(=O)[C@@H](CC=C)CC(=O)N[C@@H](CO)Cc1ccccc1	·	–	·	·	·	·
CSc1ccccc1C(=O)OCC(=O)Nc1cccnc1Cl	·	–	·	·	·	·
COc1ccc(OCC(=O)NNC(=O)Cc2coc3cc(OC)ccc23)cc1	–	–	–	–	–	5.6
CC[C@H](C)[C@H]1O[C@]2(CC[C@@H]1C)C[C@@H]1C[C@@H](CC=C(C)[C@@H](O[C@H]3C[C@H](OC)[C@@H](O[C@H]4C[C@H](OC)[C@@H](O)[C@H](C)O4)[C@H](C)O3)[C@@H](C)C=CC=C3CO[C@@H]4[C@H](O)C(C)=C[C@@H](C(=O)O1)[C@]34O)O2	–	–	–	·	25	·
N#CC(C#N)=NNc1ccc(S(=O)(=O)N2CCCCC2)cc1	–	–	–	–	100	–
COc1ccc(-c2n[nH]c(C(F)(F)F)c2-c2cc3ccccc3o2)c(O)c1	–	–	–	–	100	–
S=C(Nc1ccccc1)N1CCCCCCC1	–	-4.6	–	–	–	–
CC1(C)CC[C@]2(C(=O)O[C@@H]3O[C@H](CO)[C@@H](O)[C@H](O)[C@H]3O)CC[C@]3(C)C(=CCC4[C@@]5(C)CC[C@H](O[C@@H]6O[C@H](C(=O)O)[C@@H](O[C@H]7OC[C@@H](O)[C@@H](O)[C@@H]7O)[C@H](O)[C@H]6O)C(C)(C)C5CC[C@]43C)[C@@H]2C1 (stereo partly specified)	·	–	·	·	·	·
COCCCNC(=S)N(Cc1ccccc1)Cc1nc2ccccc2c(=O)[nH]1	–	–	–	–	25	–
Cn1cc(Cl)c(-c2n[nH]c(=S)n2-c2ccc(F)cc2)n1	–	–	–	11	–	–
Cc1ccc(-c2noc(CCC(=O)N3CCN(c4cccc(C(F)(F)F)c4)CC3)n2)cc1	–	–	–	–	25	–
CC(=O)c1c(COC(=O)c2cccnc2)nc2ccccc2[n+]1[O-]	–	-8.8	–	–	–	–
C=CCCN([C@H](CO)Cc1ccccc1)S(=O)(=O)c1ccccc1Br	·	–	·	·	·	·
O=C(Cc1cccc(NC(=O)C2CCN(C(=O)C3CCC3)CC2)c1)Nc1cccc(C(=O)N2CCCC2)c1	·	–	·	·	·	·
CCN(CC)c1cc(C)c2cc(NC(=O)c3ccccc3F)ccc2n1	–	–	–	–	–	–
CC(C)(C)NC(=O)N1CCCC(C(=O)c2cccc(Cl)c2)C1 (stereo unspecified)	–	–	–	–	–	–
Cc1ccc(NC(=S)N(Cc2ccc(Cl)cc2)Cc2ccc(C(=O)O)cc2)cc1Cl	–	–	–	–	25	–
COc1ccc(Cl)cc1Nc1cc(C)nc2nc(C)nn12	–	–	–	10.0	–	–
Clc1cccc(Cl)c1C[n+]1ccc2ccccc2c1	–	–	–	–	–	–
